Published values pooled from the literature.
Protocols differ between the studies behind these lines.
Observed: metabolic stability

Structure (SMILES)	system	conditions	measurement	result
O=c1ccc2cc(O)ccc2o1	mouse, liver microsomes	–	microsomal CLint	170 µL/min/mg
CCOc1ccc2ccc(=O)oc2c1	male CD-1 mouse, hepatocytes	1 µM	hepatocyte CLint	> 46.2 µL/min/10⁶ cells
O=C(O)Cc1ccccc1Nc1c(Cl)cccc1Cl	mouse, liver microsomes	–	scaled CLint	90.3 mL/min/kg
CC(C)Oc1ccc(S(=O)(=O)c2ccc(Oc3cc(OCC(N)=O)c(C(=O)C(Cl)Cl)cc3[N+](=O)[O-])cc2)cc1	mouse, liver microsomes	–	microsomal CLint	197 µL/min/mg
O=c1ccc2ccc(O)cc2o1	mouse, liver microsomes	–	scaled CLint	3050 mL/min/kg
CCN(CCN)c1ccc(Nc2cc(NC3CC3)n3ncc(C#N)c3n2)cc1-n1cnnc1	male CD-1 mouse, hepatocytes	1 µM, serum-free	scaled CLint	< 32 mL/min/kg
CC1(CN)CCN(c2cnc3c(Sc4ccncc4Cl)n[nH]c3n2)CC1	mouse, liver microsomes	–	scaled CLint	8.71 mL/min/kg
Cc1ccc(Cn2cc(C(=O)NN)c(=O)c3cc(Oc4ccccc4)ccc32)cc1	male CD-1 mouse, liver microsomes	1 µM	microsomal CLint	< 11.6 µL/min/mg
